From PubChem BioAssay
Active and inactive are the calls of the source.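 Rule for the calls, unless noted: active = inhibition above 20% together with a positive visual image hit; inconclusive = visual image hit but inhibition not above 20%; inactive = no visual image hit.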

Assays:
[1] = inhibitors of TNFa-induced NFkB p65 translocation, primary screen, imaging, HUVEC, MLSMR starter and 10KST1 sets (AID 438); conditions: HUVEC TNFa-induced p65 nuclear translocation; cell count: measured here: nuclei count (cytotoxicity indicator), at 2.08 µM; inhibition: at 2 µM, stronger effect = higher value, 0% TNFa-plus-vehicle, 100% no-TNFa wells;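 note: compound added about 3h40 before a 20 min TNFalpha stimulation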;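 for inhibition: signal is the nuclear over cytoplasmic p65 intensity ratio per well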
[2] = inhibitors of mutant huntingtin aggregation, primary screen, imaging, exon1htt(103Q)mCFP cells, high-content imaging (AID 483;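 active = visual image review flags a hit and inhibition of aggregation exceeds 20%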;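 note: compound exposure lasted 3 days before fixation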;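 for nuclei count: percent of the per-plate median nuclei count of sample wells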); conditions: exon1htt(103Q)mCFP cell line, aggregate imaging, at 2 µM; inhibition of aggregation: stronger effect = higher value; nuclei count: measured here: cell count, toxicity
[3] = inhibitors of E-selectin induction by TNFa, primary screen, imaging, HUVEC, immunofluorescence, MLSMR starter and 10KST1 sets (AID 487;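 active = visually confirmed hit in the image check and inhibition above 20%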;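 for inhibition: signal is fraction of cell area covered by stained E-selectin grains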;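 for nuclei count: 100% = median nuclei count of all wells on the same plate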); conditions: HUVEC TNFalpha-induced E-selectin immunofluorescence imaging, at 2 µM; inhibition: stronger effect = higher value; nuclei count: measured here: cell number, toxicity
[4] = molecular target: Voltage-gated potassium channel subunit beta-2 (Rattus norvegicus) (UniProt P62483); assay: KvBeta enzyme negative modulators, primary screen, biochemical, NADPH fluorescence (AID 622;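 active = fluorescence slope higher than the sample average by over 3 SD, cut at about -0.22 in these data, passing the limit was not always enough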;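 note: slope of raw intensity against log time taken from 70 to 1610 s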); conditions: recombinant KvBeta, 4-cyanobenzaldehyde reduction, at 10 µM, stronger effect = higher value
Chain of Voltage-gated potassium channel subunit beta-2 (Rattus norvegicus) (P62483 whole entry, looked up): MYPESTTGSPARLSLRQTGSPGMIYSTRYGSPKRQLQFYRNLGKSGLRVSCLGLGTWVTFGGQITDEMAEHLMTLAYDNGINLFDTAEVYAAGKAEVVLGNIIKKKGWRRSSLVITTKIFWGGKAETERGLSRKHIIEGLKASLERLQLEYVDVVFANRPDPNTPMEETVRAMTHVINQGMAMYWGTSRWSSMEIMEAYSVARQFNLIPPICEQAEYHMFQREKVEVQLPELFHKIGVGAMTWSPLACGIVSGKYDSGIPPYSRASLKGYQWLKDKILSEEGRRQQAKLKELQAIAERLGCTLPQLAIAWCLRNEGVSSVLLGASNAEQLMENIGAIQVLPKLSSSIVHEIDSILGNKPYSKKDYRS

[5] = molecular target: Voltage-gated potassium channel subunit beta-2 (Rattus norvegicus) (UniProt P62483); assay: KvBeta positive modulators, primary screen, biochemical, NADPH fluorescence (AID 623;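 active = NADPH fluorescence slope more negative than the mean of all samples by about 3 SD, 99.7% confidence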;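 note: fluorescence intensity change per second fitted from 20 to 320 s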); conditions: Recombinant KvBeta, NADPH fluorescence decrease slope, 10 min; at 10 µM; stronger effect = lower value
[6] = molecular target: Muscarinic acetylcholine receptor M4 (Homo sapiens) (UniProt P08173); assay: compounds altering M4/GIRK thallium flux, either direction, primary screen, M4 allosteric agonist project, cell-based, HEK293 M4/GIRK, BTC-AM (AID 625;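 active = fluorescence slope after compound addition differing from the mean of all tested samples at 99.7% confidence, mostly higher but some lower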;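 note: thallium influx through GIRK channels coupled to M4 in HEK293 cells with BTC-AM dye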); conditions: at 10 µM, actives lie on both sides
Chain of Muscarinic acetylcholine receptor M4 (Homo sapiens) (P08173 whole entry, looked up): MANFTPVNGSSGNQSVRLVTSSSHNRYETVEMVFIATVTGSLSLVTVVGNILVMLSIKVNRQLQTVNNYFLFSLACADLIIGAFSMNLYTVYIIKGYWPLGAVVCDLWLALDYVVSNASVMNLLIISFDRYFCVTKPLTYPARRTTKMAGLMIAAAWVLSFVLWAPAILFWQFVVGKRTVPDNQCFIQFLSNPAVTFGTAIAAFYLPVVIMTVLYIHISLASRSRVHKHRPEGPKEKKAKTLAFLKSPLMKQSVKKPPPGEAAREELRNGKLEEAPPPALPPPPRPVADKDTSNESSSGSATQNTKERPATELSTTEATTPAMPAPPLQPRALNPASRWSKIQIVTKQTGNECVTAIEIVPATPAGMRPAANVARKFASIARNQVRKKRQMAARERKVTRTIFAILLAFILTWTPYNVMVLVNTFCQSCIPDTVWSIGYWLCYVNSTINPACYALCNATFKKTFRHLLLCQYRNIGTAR
Method in brief: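 assay system = HEK293 cells with M4 receptor and GIRK channels | medium = pH 7.3 thallium assay buffer | doses = 10 µM final, single point | timing = cells overnight at 37 °C, BTC-AM loading 1 h, reads 2 min total | signal = BTC-AM fluorescence, 1 Hz kinetic reads | read-out = post-addition slope, 15–24 s, of baseline-normalized fluorescence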

[7] = inhibitors of Sendai virus-induced IRF3 signaling, primary screen, TLR/RLR signaling modifier project, cell-based, Sendai virus stimulus, luciferase, 10K MLSCN set (AID 602276;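 active = inhibition at or above 50% at 10 µM; inactive = inhibition below 50%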;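 note: firefly luciferase from ISG56 promoter only with Renilla not read in this screen; 0% = Sendai virus plus DMSO and 100% = medium plus DMSO without virus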); conditions: HEK293 RL24 IRF3 luciferase reporter, at 10 µM, stronger effect = higher value
[8] = inhibitors of poly I:C-induced TLR3 signaling, primary screen, cell-based, poly I:C stimulus, luciferase, 10K MLSCN set (AID 602277;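 active = inhibition of the reporter signal at or above 50%; inactive = inhibition below 50%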); conditions: HEK293-TLR3 RL24 IRF3 luciferase reporter, at 10 µM, stronger effect = higher value

Structure (SMILES) | cell count [1] | inhibition [1] | inhibition of aggregation [2] | nuclei count [2] [%] | inhibition [3] | nuclei count [3] [%] | fluorescence slope [4] | NADPH fluorescence slope [5] | fluorescence slope [6] | inhibition [7] | inhibition [8]
CC(=O)c1cc(-c2ccccc2)n(CC(=O)N2CCN(C3CCCC3)CC2)c1C | 407 | 8.8% (inactive) | 23.8% (inactive) | 81 | 25.1% (inactive) | 103 | -0.571 (inactive) | -7.1e-05 (inactive) | 0.00681 (inactive) | 13.3% (inactive) | 23.8% (inactive)
O=C1CC(c2ccco2)CC(O)=C1C=NCCN1CCNCC1 (stereo not drawn) | 315 | -8.1% (inactive) | -0.5% (inactive) | 114 | -35% (inactive) | 122 | -0.595 (inactive) | 9e-06 (inactive) | 0.00594 (inactive) | 22.6% (inactive) | 31.6% (inactive)
CCOC(=O)C1CCCN(Cc2nc(N)nc(Nc3ccccc3)n2)C1 (stereo not drawn) | 741 | -4.7% (inactive) | -2.7% (inactive) | 104 | -49.1% (inactive) | 106 | -0.57 (inactive) | -4.6e-05 (inactive) | 0.0052 (inactive) | 22.1% (inactive) | 16.8% (inactive)
O=C(NCc1ccco1)Nc1ccc2nsnc2c1 | 683 | -6.1% (inactive) | -22.1% (inactive) | 113 | -138% (inactive) | 119 | -0.445 (inactive) | -2.6e-05 (inactive) | 0.00612 (inactive) | -31.4% (inactive) | -83.7% (inactive)
C/C(Cl)=C\Cn1c(NCCc2ccccc2)nc2c1c(=O)n(C)c(=O)n2C | 636 | -7.8% (inactive) | 29.8% (inactive) | 84.6 | 6.4% (inactive) | 96.4 | -0.286 (inactive) | -2.8e-05 (inactive) | 0.00523 (inactive) | 12.1% (inactive) | 2.85% (inactive)
O=C(Nc1ccc(N2CCOCC2)c(F)c1)c1ccncc1 | 262 | -3.2% (inactive) | 0.1% (inactive) | 99.8 | -30% (inactive) | 90 | -0.451 (inactive) | 8.4e-05 (inactive) | 0.00591 (inactive) | -9.16% (inactive) | -33.6% (inactive)
Cc1ccc(S(=O)(=O)N2CCCC2)cc1S(=O)(=O)N1CCCC1 | 698 | -9% (inactive) | -7.5% (inactive) | 111 | 10.3% (inactive) | 116 | -0.609 (inactive) | -1.2e-05 (inactive) | 0.00607 (inactive) | 13.4% (inactive) | 12.9% (inactive)
Cc1cc2oc(=O)cc(CN3CCN(Cc4ccc5c(c4)OCO5)CC3)c2cc1C | 362 | 6.8% (inactive) | -15.1% (inactive) | 99.2 | -0.8% (inactive) | 108 | -0.536 (inactive) | -4.3e-05 (inactive) | 0.00603 (inactive) | 5.83% (inactive) | 27% (inactive)
COc1cccc(N2CCN(c3c4c(nc5ncnn35)CCC4)CC2)c1 | 468 | 17.4% (inactive) | -4.1% (inactive) | 102 | 2.7% (inactive) | 109 | -0.558 (inactive) | -5.9e-05 (inactive) | 0.00591 (inactive) | 0.933% (inactive) | -39.1% (inactive)
CCNC(=O)N1c2ccc(OCC)cc2C(C)=CC1(C)C | 599 | 2.5% (inactive) | 37.2% (inactive) | 94.1 | -34% (inactive) | 102 | -0.588 (inactive) | -3e-05 (inactive) | 0.00404 (inactive) | -6.26% (inactive) | 4.09% (inactive)
Cc1ccccc1N1CC(c2nc3ccccc3[nH]2)CC1=O (stereo not drawn) | 385 | 3% (inactive) | -1.2% (inactive) | 107 | -7.2% (inactive) | 110 | -0.478 (inactive) | -1.5e-05 (inactive) | 0.0056 (inactive) | -2.87% (inactive) | 98.3% (active)
O=C(c1cc2ccccc2oc1=O)N1CCSC1c1ccco1 (stereo not drawn) | 310 | 5.3% (inactive) | 3.2% (inactive) | 102 | -24.5% (inactive) | 112 | -0.398 (inactive) | -9.8e-05 (inactive) | 0.00556 (inactive) | 12.5% (inactive) | 22% (inactive)
O=C1NC(=O)C2(CCC(C(=O)O)C2)N1 (stereo not drawn) | 557 | -17.5% (inactive) | -0.1% (inactive) | 100 | -72.3% (inactive) | 119 | -0.408 (inactive) | 3.7e-05 (inactive) | 0.00541 (inactive) | 13.2% (inactive) | 17.5% (inactive)
COc1ccc(Cl)cc1NC(=O)COc1cccc(-n2cnnn2)c1 | 371 | 1.2% (inactive) | 5.6% (inactive) | 102 | 10.9% (inactive) | 112 | -0.528 (inactive) | -1.9e-05 (inactive) | 0.00451 (inactive) | 6.87% (inactive) | -12.1% (inactive)
CCOC(=O)C1=C(C)Nc2ncnn2C1c1cc(OC)ccc1OC (stereo not drawn) | 465 | 4.5% (inactive) | -7.4% (inactive) | 97.1 | -356% (inactive) | 126 | -0.236 (inactive) | -2.1e-05 (inactive) | 0.00778 (inactive) | 16.3% (inactive) | 1.62% (inactive)
NC(=O)C1(N2CCCCC2)CCN(Cc2ccccc2Cl)CC1 | 438 | 0.3% (inactive) | -1% (inactive) | 98 | 3.4% (inactive) | 103 | -0.233 (inactive) | -2.8e-05 (inactive) | 0.0052 (inactive) | 12.3% (inactive) | 19.9% (inactive)
CC(NC(=O)c1ccccc1NC(=O)c1ccco1)C(=O)O (stereo not drawn) | 438 | 0.9% (inactive) | -9.6% (inactive) | 100 | -67.5% (inactive) | 121 | -0.551 (inactive) | -5.5e-05 (inactive) | 0.006 (inactive) | 23.6% (inactive) | 20% (inactive)
O=C(NCCc1cccc(Cl)c1)c1cccnc1 | 341 | -8% (inactive) | -14.1% (inactive) | 95.5 | -194% (inactive) | 119 | -0.562 (inactive) | -1.7e-05 (inactive) | 0.00601 (inactive) | -14.6% (inactive) | -52% (inactive)
Cn1cccc1C(=O)NC(=O)CSc1nnc(C2CC2)n1-c1ccccc1 | 670 | -2% (inactive) | -30.7% (inactive) | 93.6 | 27.3% (inactive) | 62.6 | -0.589 (inactive) | 4.6e-06 (inactive) | 0.00691 (inactive) | 26.6% (inactive) | 9.42% (inactive)
Cc1nc(NC2=NCN(CCCN3CCOCC3)CN2)nc2c(C)cccc12 | 552 | 12.1% (inactive) | 0.1% (inactive) | 73.7 | 35.4% (inactive) | 97.1 | -0.571 (inactive) | -6.5e-05 (inactive) | 0.00567 (inactive) | 26.7% (inactive) | 31.4% (inactive)
COc1ccc(S(=O)(=O)NCc2ccco2)cc1-c1nnc2c3ccccc3c(C)nn12 | 723 | -2.2% (inactive) | -27% (inactive) | 101 | -77.8% (inactive) | 106 | -0.444 (inactive) | -2.6e-05 (inactive) | 0.00549 (inactive) | 12.3% (inactive) | 11.8% (inactive)
COc1ccc(OC)c(NC(=O)Cc2coc3ccc(C)cc23)c1 | 451 | 3.5% (inactive) | 3.9% (inactive) | 97.1 | 46.7% (inactive) | 90.5 | -0.468 (inactive) | -3.1e-05 (inactive) | 0.0049 (inactive) | 13.3% (inactive) | 16.6% (inactive)
CC(C)(C)OC(=O)N1CC(O)CC1C(=O)OCC(=O)c1ccc(Cl)cc1 (stereo not drawn) | 445 | -7.4% (inactive) | 22.1% (inactive) | 105 | -22.9% (inactive) | 103 | -0.316 (inactive) | -6e-05 (inactive) | 0.00558 (inactive) | 8.08% (inactive) | 19.4% (inactive)
Cc1ccc(NC(=O)c2oc3ccc(S(=O)(=O)N4CCOCC4)cc3c2C)cc1C | 357 | -20.4% (inactive) | -20.5% (inactive) | 109 | -98.4% (inactive) | 133 | -0.278 (inactive) | 2.2e-05 (inactive) | 0.00768 (inactive) | 11% (inactive) | 13.9% (inactive)
O=P(O)(O)c1ccccc1OCCOCCOc1ccccc1P(=O)(O)O | 311 | -0.9% (inactive) | 8% (inactive) | 60.2 | -21.3% (inactive) | 86.4 | -0.308 (inactive) | -5.3e-05 (inactive) | 0.00635 (inactive) | 11.2% (inactive) | 15.3% (inactive)
CC(C)[C@H](NC(=O)OC(C)(C)C)c1nnc(S(=O)(=O)Cc2c(F)cccc2Cl)o1 | 570 | 10.7% (inactive) | -0.1% (inactive) | 89.7 | 36.5% (inactive) | 101 | -0.521 (inactive) | -0.000188 (inactive) | 0.00242 (inactive) | 32.2% (inactive) | 21.7% (inactive)
Cc1cncn1CCc1nc2c3ccccc3nc(=S)n2[nH]1 | 537 | 0% (inactive) | 4.4% (inactive) | 67.3 | -141% (inactive) | 110 | -0.432 (inactive) | 1.4e-06 (inactive) | 0.00558 (inactive) | 17% (inactive) | 28.8% (inactive)
Cc1ccc(N2CC(C(=O)Nc3ccc4c(c3)OCO4)CC2=O)cc1 (stereo not drawn) | 556 | -19.5% (inactive) | 18.6% (inactive) | 110 | -43.5% (inactive) | 120 | -0.567 (inactive) | -4.3e-05 (inactive) | 0.00603 (inactive) | 14.2% (inactive) | 21.6% (inactive)
